Calls of active or inactive are those of the source. The calls are words filed in the database; no cut-off is given here.
Tests used:
Format in all cases: functional
NCI-H522 = assay: Growth inhibition of human NCI-H522 cells after 48 hrs by SRB assay; details: NCI-H522, 48 h
Procedure, shortened: (§1)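 NCI 60-cell-line screen: after preliminary screening, tested at five dose concentrations on 59 human tumour lines covering leukemia, lung, colon, CNS, melanoma, ovarian, renal, prostate and breast.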

M14 = assay: Growth inhibition of human M14 cells after 48 hrs by SRB assay; details: M14, 48 h; procedure, shortened: as §1
SNB-75 = assay: Growth inhibition of human SNB75 cells after 48 hrs by SRB assay; details: SNB-75, 48 h
Procedure, shortened: (§2)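 NCI 60-cell-line panel, five-dose testing after preliminary screen; sulforhodamine B protein assay in DMEM with 10% FBS, 37 °C, 5% CO2, 100% humidity. Cells seeded and incubated 24 h before compound addition, then exposed 48 h. Absorbance read at 560 nm; growth percentage relative to control wells; GI50 taken as concentration giving 50% growth inhibition.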

786-0 = assay: Growth inhibition of human 786-0 cells after 48 hrs by SRB assay; details: 786-0, 48 h; procedure, shortened: as §1
SNB-19 = assay: Growth inhibition of human SNB19 cells after 48 hrs by SRB assay; procedure, shortened: as §2
LOX IMVI = assay: Growth inhibition of human LOXIMVI cells after 48 hrs by SRB assay; procedure, shortened: as §1
SW-620 = assay: Growth inhibition of human SW620 cells after 48 hrs by SRB assay; procedure, shortened: as §2
A549 = assay: Growth inhibition of human A549 cells after 48 hrs by SRB assay; details: A549, 48 h; procedure, shortened: as §1
SK-MEL-28 = assay: Growth inhibition of human SK-MEL-28 cells after 48 hrs by SRB assay; procedure, shortened: as §2
HCC 2998 = assay: Growth inhibition of human HCC2998 cells after 48 hrs by SRB assay; procedure, shortened: as §1
MCF7 [1] = assay: Growth inhibition of human MCF7 cells after 48 hrs by SRB assay; details: MCF7, 48 h; procedure, shortened: as §1
OVCAR-5 = assay: Growth inhibition of human OVCAR5 cells after 48 hrs by SRB assay; procedure, shortened: as §1
SK-MEL-2 = assay: Growth inhibition of human SK-MEL-2 cells after 48 hrs by SRB assay; details: SK-MEL-2, 48 h; procedure, shortened: as §2
U-251 = assay: Growth inhibition of human U251cells after 48 hrs by SRB assay; details: U-251, 48 h; procedure, shortened: as §2
CAKI-1 = assay: Growth inhibition of human Caki1 cells after 48 hrs by SRB assay; details: CAKI-1, 48 h; procedure, shortened: as §1
SR = assay: Growth inhibition of human SR cells after 48 hrs by SRB assay; procedure, shortened: as §2
MCF7 [2] = assay: Cell cycle arrest in human MCF7 cells assessed as accumulation at S phase at 4 uM after 24 hrs by FACS analysis (reference value: 6.79%)
HT-29 = assay: Growth inhibition of human HT-29 cells after 48 hrs by SRB assay; details: HT-29, 48 h; procedure, shortened: as §1
NCI-H460 = assay: Growth inhibition of human NCI-H460 cells after 48 hrs by SRB assay; details: NCI-H460, 48 h; procedure, shortened: as §1
NCI/ADR-RES = assay: Growth inhibition of human NCI/ADR-RES cells after 48 hrs by SRB assay; procedure, shortened: as §1
A498 = assay: Growth inhibition of human A498 cells after 48 hrs by SRB assay; details: A498, 48 h; procedure, shortened: as §1
NCI-H23 = assay: Growth inhibition of human NCI-H23 cells after 48 hrs by SRB assay; details: NCI-H23, 48 h; procedure, shortened: as §1
MDA-MB-435 = assay: Growth inhibition of human MDA-MB-435 cells after 48 hrs by SRB assay; details: MDA-MB-435, 48 h; procedure, shortened: as §1
MCF7 [3] = assay: Cytotoxicity against human MCF7 cells after 48 hrs assessed as inhibition of cell growth at 10 uM after 48 hrs by SRB assay relative to control; details: MCF7, 48 h, read-out: GI
Procedure, shortened: (§3)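 SRB protein assay in DMEM with 10% FBS at 37 °C, 5% CO2, 100% relative humidity. Cells seeded in 96-well plates, incubated 24 h, then exposed to drug at 10 µM for 48 h and processed per standard protocol. Absorbance read at 560 nm; growth percentage calculated for test wells relative to control wells.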

HEp-2 = assay: Cytotoxicity against human Hep2 cells after 48 hrs assessed as inhibition of cell growth at 10 uM after 48 hrs by SRB assay relative to control; details: HEp-2, 48 h, read-out: GI; procedure, shortened: as §3
OVCAR-3 = assay: Growth inhibition of human OVCAR3 cells after 48 hrs by SRB assay; details: OVCAR-3, 48 h; procedure, shortened: as §1
THP-1 = assay: Cytotoxicity against human THP1 cells after 48 hrs assessed as inhibition of cell growth at 10 uM after 48 hrs by SRB assay relative to control; details: THP-1, 48 h, read-out: GI; procedure, shortened: as §3
COLO 205 = assay: Cytotoxicity against human COLO205 cells after 48 hrs assessed as inhibition of cell growth at 10 uM after 48 hrs by SRB assay relative to control; details: COLO 205, 48 h, read-out: GI; procedure, shortened: as §3
IGROV-1 = assay: Growth inhibition of human IGROV1 cells after 48 hrs by SRB assay; details: IGROV-1, 48 h; procedure, shortened: as §1
UACC-257 = assay: Growth inhibition of human UACC257 cells after 48 hrs by SRB assay; details: UACC-257, 48 h; procedure, shortened: as §2
ACHN = assay: Growth inhibition of human ACHN cells after 48 hrs by SRB assay; procedure, shortened: as §1
MOLT-4 = assay: Growth inhibition of human MOLT4 cells after 48 hrs by SRB assay; details: MOLT-4, 48 h; procedure, shortened: as §1
KM12 = assay: Growth inhibition of human KM12 cells after 48 hrs by SRB assay; details: KM12, 48 h; procedure, shortened: as §1
MDA-MB-468 = assay: Growth inhibition of human MDA-MB-468 cells after 48 hrs by SRB assay; details: MDA-MB-468, 48 h; procedure, shortened: as §1
PC-3 = assay: Cytotoxicity against human PC3 cells after 48 hrs assessed as inhibition of cell growth at 10 uM after 48 hrs by SRB assay relative to control; details: PC-3, 48 h, read-out: GI; procedure, shortened: as §3
TK-10 = assay: Growth inhibition of human TK10 cells after 48 hrs by SRB assay; details: TK-10, 48 h; procedure, shortened: as §2
HCT-15 = assay: Growth inhibition of human HCT15 cells after 48 hrs by SRB assay; details: HCT-15, 48 h; procedure, shortened: as §1
SN12C = assay: Growth inhibition of human SN12C cells after 48 hrs by SRB assay; procedure, shortened: as §2
Hs-578T = assay: Growth inhibition of human Hs578T cells after 48 hrs by SRB assay; procedure, shortened: as §1
RXF 393 = assay: Growth inhibition of human RXF393 cells after 48 hrs by SRB assay; details: RXF 393, 48 h; procedure, shortened: as §1
UO-31 = assay: Growth inhibition of human UO31 cells after 48 hrs by SRB assay; details: UO-31, 48 h; procedure, shortened: as §2
SK-MEL-5 = assay: Growth inhibition of human SK-MEL-5 cells after 48 hrs by SRB assay; details: SK-MEL-5, 48 h; procedure, shortened: as §2

## COc1ccc2nc(NC(=O)COc3cc(/C=C\c4cc(OC)c(OC)c(OC)c4)ccc3OC)sc2c1
NCI-H522
  GI50: 3.09 µM
M14
  GI50: 4.33 µM
SNB-75
  GI50: 1.91 µM
786-0
  GI50: 7.52 µM
SNB-19; SNB-19, 48 h
  GI50: 6.3 µM
LOX IMVI
  GI50: 4.17 µM
SW-620; SW-620, 48 h
  GI50: 5.1 µM
A549
  GI50: 5.19 µM
SK-MEL-28; SK-MEL-28, 48 h
  GI50: 4.41 µM
HCC 2998; HCC 2998, 48 h
  GI50: 7.34 µM
MCF7 [1]
  GI50: 2.88 µM
OVCAR-5; OVCAR-5, 48 h
  GI50: 5.89 µM
SK-MEL-2
  GI50: 4.07 µM
U-251
  GI50: 4 µM
CAKI-1
  GI50: 3.2 µM
SR
  GI50: 3.69 µM
MCF7 [2]
  Activity: 7.12%
HT-29
  GI50: 3.34 µM
NCI-H460
  GI50: 3.73 µM
NCI/ADR-RES
  GI50: 2.3 µM
A498
  GI50: 3.5 µM
NCI-H23
  GI50: 3.91 µM
MDA-MB-435
  GI50: 1.16 µM
MCF7 [3]
  inhibition of growth at 10 µM: 53%
HEp-2
  inhibition of growth at 10 µM: 71%
OVCAR-3
  GI50: 2.17 µM
THP-1
  inhibition of growth at 10 µM: 72%
COLO 205
  inhibition of growth at 10 µM: 56%
IGROV-1
  GI50: 7 µM
UACC-257
  GI50: 63 µM
ACHN
  GI50: 7.77 µM
MOLT-4
  GI50: 3.87 µM
KM12
  GI50: 3.12 µM
MDA-MB-468
  GI50: 2.29 µM
PC-3
  inhibition of growth at 10 µM: 33%
TK-10
  GI50: 7.54 µM
HCT-15
  GI50: 2.89 µM
SN12C
  GI50: 5.75 µM
Hs-578T
  GI50: 4.15 µM
RXF 393
  GI50: 2.5 µM
UO-31
  GI50: 4.31 µM
SK-MEL-5
  GI50: 2.68 µM

## COc1ccc(/C=C\c2cc(OC)c(OC)c(OC)c2)cc1OCC(=O)Nc1ccc2nc(C)sc2c1
NCI-H522
  GI50: 2.28 µM
M14
  GI50: 3.38 µM
SNB-75
  GI50: 1.55 µM
786-0
  GI50: 7.55 µM
SNB-19; SNB-19, 48 h
  GI50: 3.89 µM
LOX IMVI
  GI50: 2.64 µM
SW-620; SW-620, 48 h
  GI50: 4.7 µM
A549
  GI50: 2.1 µM
SK-MEL-28; SK-MEL-28, 48 h
  GI50: 3.22 µM
HCC 2998; HCC 2998, 48 h
  GI50: 6.9 µM
MCF7 [1]
  GI50: 0.74 µM
OVCAR-5; OVCAR-5, 48 h
  GI50: 6.69 µM
SK-MEL-2
  GI50: 3.15 µM
U-251
  GI50: 3.59 µM
CAKI-1
  GI50: 2.19 µM
SR
  GI50: 2.93 µM
MCF7 [2]
  Activity: 7.71%
HT-29
  GI50: 3.31 µM
NCI-H460
  GI50: 3.36 µM
NCI/ADR-RES
  GI50: 2.36 µM
A498
  GI50: 4.18 µM
NCI-H23
  GI50: 2.53 µM
MDA-MB-435
  GI50: 2.13 µM
MCF7 [3]
  inhibition of growth at 10 µM: 52%
HEp-2
  inhibition of growth at 10 µM: 40%
OVCAR-3
  GI50: 6.32 µM
THP-1
  inhibition of growth at 10 µM: 59%
COLO 205
  inhibition of growth at 10 µM: 17%
IGROV-1
  GI50: 3.72 µM
UACC-257
  GI50: 1.73 µM
ACHN
  GI50: 3.12 µM
MOLT-4
  GI50: 2.11 µM
KM12
  GI50: 3.79 µM
MDA-MB-468
  GI50: 2.39 µM
PC-3
  inhibition of growth at 10 µM: 61%
TK-10
  GI50: 4.21 µM
HCT-15
  GI50: 2.8 µM
SN12C
  GI50: 3.53 µM
Hs-578T
  GI50: 4.32 µM
RXF 393
  GI50: 5.06 µM
UO-31
  GI50: 2.41 µM
SK-MEL-5
  GI50: 1.97 µM

## COc1ccc(/C=C\c2cc(OC)c(OC)c(OC)c2)cc1OCC(=O)Nc1nc2ccc(F)cc2s1
NCI-H522
  GI50: 2.92 µM
M14
  GI50: 6.82 µM
SNB-75
  GI50: 4.39 µM
786-0
  GI50: 7.12 µM
SNB-19
  GI50: inactive
LOX IMVI
  GI50: 3.23 µM
SW-620
  GI50: inactive
A549
  GI50: 5.99 µM
SK-MEL-28
  GI50: inactive
HCC 2998
  GI50: inactive
MCF7 [1]
  GI50: 2.3 µM
OVCAR-5
  GI50: inactive
SK-MEL-2
  GI50: 8.46 µM
U-251
  GI50: 4.33 µM
CAKI-1
  GI50: 2.78 µM
SR
  GI50: 2.19 µM
MCF7 [2]
  Activity: 13.64%
HT-29
  GI50: 9.63 µM
NCI-H460
  GI50: 4.36 µM
NCI/ADR-RES
  GI50: 2.55 µM
A498
  GI50: 6.25 µM
NCI-H23
  GI50: 4.26 µM
MDA-MB-435
  GI50: 0.33 µM
MCF7 [3]
  inhibition of growth at 10 µM: 56%
HEp-2
  inhibition of growth at 10 µM: 64%
OVCAR-3
  GI50: 9.99 µM
THP-1
  inhibition of growth at 10 µM: 54%
COLO 205
  inhibition of growth at 10 µM: 50%
IGROV-1
  GI50: 4.17 µM
UACC-257
  GI50: 8.69 µM
ACHN
  GI50: 3.33 µM
MOLT-4
  GI50: 3.07 µM
KM12
  GI50: 4.78 µM
MDA-MB-468
  GI50: 3.68 µM
PC-3
  inhibition of growth at 10 µM: 32%
TK-10
  GI50: 9.89 µM
HCT-15
  GI50: 8.19 µM
SN12C
  GI50: 4.61 µM
Hs-578T
  GI50: inactive
RXF 393
  GI50: 6.29 µM
UO-31
  GI50: 2.56 µM
SK-MEL-5
  GI50: 1.76 µM
